Measurements published in ChEMBL document CHEMBL1155234, “Dialkylamino and nitrogen heterocyclic analogues of hexadecylphosphocholine and cetyltrimetylammonium bromide: effect of phosphate group and environment of the ammonium cation on their biological activity” (Eur J Med Chem, 2009).
Converted amounts (≈) assume the structure as drawn.

Key:
[1] = system: A549; assay: Cytotoxicity against human A549 cells after 72 hrs by MTT assay; type: functional, cell-based; settings: A549, 72 h
Method in brief: (§1)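 MTT end-point assay. Cells were exposed to compound at 1×10^-4 to 1×10^-8 mol l⁻¹ final for 72 h. Seeding was 3×10^3 cells ml⁻¹ for A-549, MCF-7 and MDA-MB-231; 5×10^3 for HeLa; 1×10^4 for Jurkat and CCRF-CEM. Media were DMEM/10% FCS (A-549, MCF-7, MDA-MB-231) or RPMI-HEPES/10% FCS (others). Formazan was dissolved in SDS for 12 h and read at 540 nm against untreated control, in triplicate. IC50 was curve-fitted.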

[2] = system: CCRF-CEM; assay: Cytotoxicity against human CCRF-CEM cells after 72 hrs by MTT assay; type: functional, cell-based; method in brief: as §1
[3] = system: HeLa; assay: Cytotoxicity against human HeLa cells after 72 hrs by MTT assay; type: functional, cell-based; method in brief: as §1
[4] = system: Jurkat; assay: Cytotoxicity against human Jurkat cells after 72 hrs by MTT assay; type: functional, cell-based; method in brief: as §1
[5] = system: Acanthamoeba lugdunensis; assay: Trophocidal activity against Acanthamoeba lugdunensis assessed as viability for 14 days by trypan blue exclusion assay; type: functional
Method in brief: (§2)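 Trophozoites were grown axenically in PYG medium and seeded at 2×10^5 cells ml⁻¹ (100 µl), then mixed with compound in PYG at 37 °C. APCs were tested at 25–800 µM (six levels) and QUATs at 7.25–100 µM (five levels). Viability was scored by trypan blue exclusion. Eradication was confirmed by transfer to fresh PYG with growth monitored for 14 days. MTC was the lowest concentration giving 100% eradication.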

[6] = system: Candida albicans; assay: Antifungal activity against Candida albicans CCM 8186 assessed as inhibition of colony formation after 24 hrs; type: functional
Method in brief: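 C. albicans came from 24-h Sabouraud agar cultures and was suspended at 5×10^5 cells ml⁻¹ in physiological solution pH 7.2, adjusted to A540 = 0.35. It was mixed with aqueous compound and double-concentrated Sabouraud medium and incubated 24 h at 37 °C. Each well was then subcultured on Sabouraud agar for 24 h at 37 °C. MFC was the lowest concentration giving no colonies.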

[7] = system: MCF7; assay: Cytotoxicity against human MCF7 cells after 72 hrs by MTT assay; type: functional, cell-based; settings: MCF7, 72 h; method in brief: as §1
[8] = Toxicity in human erythrocytes assessed as hemolysis after 1 hr; type: cell-based, Erythrocyte
Method in brief: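 Citrated human blood erythrocytes were washed three times in Ca/Mg-free PBS (2000g, 10 min) and resuspended in glucose-containing phosphate buffer, pH 7.4. They were diluted 1:10 into compound-containing buffer to a final 6.7–6.8×10^7 cells ml⁻¹ and incubated 1 h at 37 °C with shaking. After centrifugation, supernatant absorbance at 542 nm was compared with fully lysed controls (CTAB).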

[9] = system: MDA-MB-231; assay: Cytotoxicity against human MDA-MB-231 cells after 72 hrs by MTT assay; type: functional, cell-based; settings: MDA-MB-231, 72 h; method in brief: as §1
[10] = system: Acanthamoeba polyphaga; assay: Trophocidal activity against Acanthamoeba polyphaga 5SU assessed as viability for 14 days by trypan blue exclusion assay; type: functional; method in brief: as §2
[11] = system: Acanthamoeba lenticulata; assay: Trophocidal activity against Acanthamoeba lenticulata 72/2 assessed as viability for 14 days by trypan blue exclusion assay; type: functional; method in brief: as §2
[12] = system: Acanthamoeba castellanii; assay: Trophocidal activity against Acanthamoeba castellanii 1BU assessed as viability for 14 days by trypan blue exclusion assay; type: functional; method in brief: as §2

`CCCCCCCCCCCCCCCCOP(=O)([O-])OCC[N+]1(C)CCCCCC1` showed an IC50 [1] of 55.1 µM, an IC50 [2] of 9.8 µM and an IC50 [3] of 53.1 µM. For the same compound, the IC50 [4] was 18.2 µM, the MTC [5] was 50 µM and the MFC ([6]; CCM 8186, 24 h) was 8 µM (≈ 3.69 µg/mL). The IC50 [7] was 51.5 µM, the EC50 at 1 hr [8] was 25 µM and the IC50 [9] was 49.8 µM.

Compound `CCCCCCCCCCCCCCCC[N+]1(C)CCCC1.[Br-]` has an IC50 [1] of 0.53 µM, an IC50 [2] of 1.35 µM and an IC50 [3] of 2.29 µM. It also gave an IC50 [4] of 0.82 µM, an MTC [5] of 12.5 µM and an MFC ([6]; CCM 8186, 24 h) of 10 µM. The IC50 [7] was 0.62 µM, the EC50 at 1 hr [8] was 35 µM and the IC50 [9] was 3.8 µM.

`CCCCCCCCCCCCCCCCOP(=O)([O-])OCC[N+]1(C)CCCC1` gave an IC50 [1] of 53.2 µM, an IC50 [2] of 9.3 µM and an IC50 [3] of 46.2 µM. It also gave an IC50 [4] of 10 µM, an MTC [5] of 200 µM and an MFC ([6]; CCM 8186, 24 h) of 8 µM (≈ 3.47 µg/mL). The IC50 [7] was 39.3 µM, the EC50 at 1 hr [8] was 30 µM and the IC50 [9] was 37.9 µM.

In the case of `CCCCCCCCCCCCCCCC[N+]1(C)CCCCCCC1.[Br-]`, the IC50 [1] is reported as 0.85 µM, the IC50 [2] is reported as 1 µM and the IC50 [3] is reported as 1.43 µM. The IC50 [4] was 0.78 µM, the MTC [5] was 12.5 µM and the MFC ([6]; CCM 8186, 24 h) was 9 µM. The IC50 [7] was 0.94 µM, the EC50 at 1 hr [8] was 30 µM and the IC50 [9] was 4.12 µM.

For `CCCCCCCCCCCCCCCC[N+](C)(CC)CC.[Br-]`, the IC50 [1] was 0.62 µM, the IC50 [2] was 2.1 µM and the IC50 [3] was 1.38 µM. For the same compound, the IC50 [4] was 0.8 µM, the MTC [5] was 25 µM and the MFC ([6]; CCM 8186, 24 h) was 10 µM. The IC50 [7] was 0.65 µM, the EC50 at 1 hr [8] was 40 µM and the IC50 [9] was 4.9 µM.

For `CCCCCCCCCCCCCCCCOP(=O)([O-])OCC[N+](C)(CCC)CCC`, the IC50 [1] was 55 µM, the IC50 [2] was 19.2 µM and the IC50 [3] was 55 µM. It also gave an IC50 [4] of 28.6 µM, an MTC [5] of 400 µM and an MFC ([6]; CCM 8186, 24 h) of 16 µM (≈ 7.42 µg/mL). The IC50 [7] was 50.6 µM, the EC50 at 1 hr [8] was 30 µM and the IC50 [9] was 40.6 µM.

In the case of `CCCCCCCCCCCCCCCC[N+]1(C)CCOCC1.[Br-]`, the IC50 [1] is reported as 0.87 µM, the IC50 [2] is reported as 4.16 µM and the IC50 [3] is reported as 5.61 µM. For the same compound, the IC50 [4] was 3.57 µM, the MTC [5] was 50 µM and the MFC ([6]; CCM 8186, 24 h) was 24 µM. For the same compound, the IC50 [7] was 0.89 µM, the EC50 at 1 hr [8] was 45 µM and the IC50 [9] was 5.75 µM.

`CCCCCCCCCCCCCCCC[N+](C)(CCCC)CCCC.[Br-]` gave an IC50 [1] of 0.64 µM, an IC50 [2] of 0.91 µM and an IC50 [3] of 0.9 µM. The IC50 [4] was 0.76 µM, the MTC [5] was 25 µM and the MFC ([6]; CCM 8186, 24 h) was 9 µM. It also gave an IC50 [7] of 0.68 µM, an EC50 at 1 hr [8] of 25 µM and an IC50 [9] of 2.55 µM.

In the case of `CCCCCCCCCCCCCCCCOP(=O)([O-])OCC[N+](C)(C)C` [MILTEFOSINE], the IC50 [1] is reported as 44.7 µM, the IC50 [2] is reported as 13.5 µM and the IC50 [3] is reported as 41.6 µM. It also gave an IC50 [4] of 10 µM, an MTC [5] of 400 µM and an MTC [10] of 31.25 µM. The MFC ([6]; CCM 8186, 24 h) was 4 µM (≈ 1.63 µg/mL), the IC50 [7] was 39.2 µM and the EC50 at 1 hr [8] was 30 µM. For the same compound, the IC50 [9] was 37.6 µM, the MTC [11] was 20 µM and the MTC [12] was 31.25 µM.

`CCCCCCCCCCCCCCCC[N+](C)(CCC)CCC.[Br-]` gave an IC50 [1] of 0.75 µM, an IC50 [2] of 1.96 µM and an IC50 [3] of 1.68 µM. It also gave an IC50 [4] of 0.85 µM, an MTC [5] of 25 µM and an MFC ([6]; CCM 8186, 24 h) of 19 µM. It also gave an IC50 [7] of 0.8 µM, an EC50 at 1 hr [8] of 30 µM and an IC50 [9] of 4.27 µM.

With `CCCCCCCCCCCCCCCCOP(=O)([O-])OCC[N+]1(C)CCCCCCC1` the IC50 [1] was 55 µM, the IC50 [2] was 43.8 µM and the IC50 [3] was 55 µM. It also gave an IC50 [4] of 38.6 µM, an MTC [5] of 50 µM and an MFC ([6]; CCM 8186, 24 h) of 8 µM (≈ 3.81 µg/mL). The IC50 [7] was 53.3 µM, the EC50 at 1 hr [8] was 30 µM and the IC50 [9] was 45.6 µM.

In the case of Cetyltrimethylammonium bromide, the MTC [5] is reported as 25 µM and the MFC [6] is reported as 21 µM.

In the case of `CCCCCCCCCCCCCCCCOP(=O)([O-])OCC[N+](C)(CC)CC`, the IC50 [1] is reported as 59.4 µM, the IC50 [2] is reported as 9 µM and the IC50 [3] is reported as 49.4 µM. The IC50 [4] was 19.6 µM, the MTC [5] was 200 µM and the MFC ([6]; CCM 8186, 24 h) was 4 µM (≈ 1.74 µg/mL). It also gave an IC50 [7] of 53.7 µM, an EC50 at 1 hr [8] of 30 µM and an IC50 [9] of 34.4 µM.

`CCCCCCCCCCCCCCCC[N+]1(C)CCCCCC1.[Br-]` gave an IC50 [1] of 0.67 µM, an IC50 [2] of 1 µM and an IC50 [3] of 1.82 µM. For the same compound, the IC50 [4] was 0.8 µM, the MTC [5] was 12.5 µM and the MFC ([6]; CCM 8186, 24 h) was 9 µM. For the same compound, the IC50 [7] was 0.72 µM, the EC50 at 1 hr [8] was 35 µM and the IC50 [9] was 2.84 µM.

With `CCCCCCCCCCCCCCCCOP(=O)([O-])OCC[N+]1(C)CCOCC1` the IC50 [1] was 42 µM, the IC50 [2] was 8.25 µM and the IC50 [3] was 21.7 µM. It also gave an IC50 [4] of 7.7 µM, an MTC [5] of 200 µM and an MFC ([6]; CCM 8186, 24 h) of 8 µM (≈ 3.6 µg/mL). For the same compound, the IC50 [7] was 22.4 µM, the EC50 at 1 hr [8] was 30 µM and the IC50 [9] was 11.4 µM.

With `CCCCCCCCCCCCCCCCOP(=O)([O-])OCC[N+]1(C)CCCCC1` the IC50 [1] was over 100 µM, the IC50 [2] was 11.2 µM and the IC50 [3] was 57.2 µM. It also gave an IC50 [4] of 14 µM, an MTC [5] of 200 µM and an MFC ([6]; CCM 8186, 24 h) of 8 µM (≈ 3.58 µg/mL). For the same compound, the IC50 [7] was 54.8 µM, the EC50 at 1 hr [8] was 25 µM and the IC50 [9] was 51.7 µM.

With `CCCCCCCCCCCCCCCC[N+]1(C)CCCCC1.[Br-]` the IC50 [1] was 0.63 µM, the IC50 [2] was 0.92 µM and the IC50 [3] was 1.47 µM. The IC50 [4] was 0.72 µM, the MTC [5] was 12.5 µM and the MFC ([6]; CCM 8186, 24 h) was 10 µM. It also gave an IC50 [7] of 0.59 µM, an EC50 at 1 hr [8] of 35 µM and an IC50 [9] of 3.86 µM.
